Screens as filed in PubChem BioAssay.
KCC2 mod – modulates chloride dependent transport by human KCC2. B-score of Tl+ flux slope (higher = more flux/activation; lower = inhibition) at 10 µM. KCC2 cells, thallium flux FluoZin-2 fluorescence. 190,000 compounds, 2.2% hits;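 active = thallium flux slope and its plate-corrected score both differing from the plate sample mean at a set confidence after two filtering rounds, in either direction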;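 note: slope of fluorescence scaled to starting intensity during 10 to 20 s after thallium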
WT yeast gro inh – growth inhibition of WT yeast, mitochondrial fusion screen | mitochondrial fusion phenotypic screen, WT strain | inhibition, % at 10 µM | 190,000 compounds, 2.1% hits; in the data active = inhibition above about 58%; tested in S. cerevisiae
p47phox inh – inhibitors of human p47phox binding; P14598; p47phox/p22phox peptide binding, fluorescence polarization, 2 h; inhibition, % at 24.7 µM; 220,000 compounds, 0.53% hits; AID 1274;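 active = inhibition above about 30%, limit read from the data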;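 note: 0% = p47phox with labelled peptide and 100% = labelled peptide alone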
ROMK primary – human ROMK K+ channel modulation, primary screen | P48048 | Tet-inducible ROMK, thallium flux fluorescence; actives lie on both sides | B-score at 10 µM | 130,000 compounds, 2% hits | AID 1918;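 active = signal ratio slope over the read window, or its plate-corrected B-score, at least 3 SD from the plate mean, either direction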;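 note: B-score of the F/F0 ratio slope over 7 to 12 s after thallium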
14-3-3 Bad PPI – disrupts binding of bovine 14-3-3 zeta to phospho-Bad peptide | P63103 | TR-FRET 14-3-3zeta/Dy647-pBad peptide displacement, 1 h | inhibition, % at 21.7 µM | 220,000 compounds, 0.71% hits | AID 781;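 active = inhibition above about 70%, limit read from the data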;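 note: 0% = full 14-3-3 plus peptide FRET controls and 100% = background without 14-3-3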
RBBP9 inhibitor – blocks human serine hydrolase RBBP9 | recombinant RBBP9, FP-Rh probe fluorescence polarization | inhibition, % at 7.94 µM | 220,000 compounds, 0.2% hits | AID 1515;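 active = inhibition above the campaign mean of all tested compounds plus 3 SD, cut at about 14% in these data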;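 note: plate controls were DMSO wells with RBBP9 for no effect and wells lacking RBBP9 protein for full effect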
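Assay system: recombinant human RBBP9; Reagent: Serine-hydrolase probe FP-Rh, 375 nM pre-mixing; Doses: 7.94 µM single dose, 0.794% DMSO; Incubation: 30 min then 45 min, 25 °C; Detection: fluorescence polarization (mP), excitation 525 nm, emission 598 nm; Evaluation: percent inhibition from mP, scaled between DMSO and no-protein wells.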
ROMK hit retest – confirmation of human ROMK potassium channel modulators | AID 1917 | shares compounds with ROMK primary | ROMK thallium flux, fluorescence ratio; active compounds read low | normalized thallium flux (F/F0 slope) at 10 µM | 3,000 compounds, 54% hits;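 active = Flux at 10 µM at least 3 SD below or above vehicle control mean in one or both replicates; inconclusive = no clear call, values can overlap the other calls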
* = called active by the depositor; i = inactive; ? = inconclusive; / = no result shown. Only some compounds are listed: those with a hit (about 5.8% of all), similar ones and a draw of the others.

SMILES	KCC2 mod	WT yeast gro inh	p47phox inh	ROMK primary	14-3-3 Bad PPI	RBBP9 inhibitor	ROMK hit retest
COc1ccc(CCNC(=S)Nc2ccccc2C)cc1	0.608	1.1	-0.5	/	-2.5	6.6	/
CCS(=O)(=O)c1ccc(O)c(NC(=O)Nc2ccc(C(C)(C)C)cc2)c1	0.907	/	-20.1	-2.5*	4.5	-7.8	0.0796
CCCC(=O)Nc1cccc(-c2nc3ccccc3c(=O)o2)c1	0.0217	-1.2	-2.2	0.818	-9.9	-9.4	/
O=C(Nc1ccc(Cl)c([N+](=O)[O-])c1)ONC1=NCCCCC1	0.0991	2.8	-12.7	-0.00949	-16.0	-8.3	/
CCOc1cc(/C=N/NC(=O)CN2CCCCC2)ccc1OCc1cccc(Cl)c1	0.636	31.6	-30.4	-4.63*	7.4	-5.0	?
FC(F)(F)c1cccc(NC(=S)NNC(=S)Nc2ccc(Cl)cc2)c1	-2.21	/	-23.6	0.658	-11.4	-5.3	/
Cc1ccc(C(C)C)c(OCC(=O)NN=C(CCl)CCl)c1	0.217	/	-45.2	-4.64*	4.3	7.0	0.0602*
O=S(=O)(c1ccc(F)c(F)c1F)N1CCN(C(=S)Nc2ccccc2)CC1	-0.0159	5.9	5.6	0.228	-26.5	-0.8	/
O=C(CSc1nc2ccccc2o1)N1CCN(S(=O)(=O)c2ccc3ccccc3c2)CC1	-1.08	7.6	-8.9	-3.55*	-6.8	-5.9	0.0757
COc1cc(NC(C)=O)c2ncccc2c1[N+](=O)[O-]	0.24	-11.8	0.1	-4.72*	8.6	-6.4	0.0465*
COc1cccc(-n2c(=O)n(Cc3ccccc3)c(=O)c3[nH]cnc32)c1C	-2.15	/	-12.7	-0.0751	-3.9	-12.2	/
Cc1ccc(Nc2nc(CSc3nnc(-c4ccc(F)cc4)n3C)cs2)cc1	-2.98	32.2	-12.2	-1.23	10.6	-9.4	/
CC1=NN(c2ccccc2)C(=O)/C1=C/c1cccs1	-1.39	-3.9	-8.4	-3.44*	-5.5	2.2	0.0482*
CCOC(=O)C1(Cc2ccc(Cl)cc2)CCN(C(=O)c2cc(C)nc(C)n2)CC1	/	5.0	-0.4	/	-9.7	-1.7	/
COC(=O)/C=C1/S/C(=N/NC(=O)c2ccc(Cl)cc2Cl)NC1=O	0.219	/	-14.0	/	-1.3	-6.0	/
O=S1(=O)CCC(NC(=S)SCCOc2ccccc2)C1 (stereo not drawn)	-1.38	0.8	-11.4	-4.99*	-18.7	-3.5	0.068*
O=C(Nc1ccc(-c2nc3cc(Cl)ccc3o2)cc1)C1CCCO1 (stereo not drawn)	-0.393	-2.1	-99.1	/	0.6	-8.3	/
COc1ccc(NC(=O)c2ccc(-c3ccc(C)c4ccccc34)o2)cc1	0.284	10.3	-34.8	1.74*	-11.0	-11.9	0.0751
CCCCCN(C(=O)CN1CCC(Cc2ccccc2)CC1)c1c(N)n(CCCC)c(=O)[nH]c1=O	-1.21	7.2	-1.6	-3.22*	-4.1	6.8	0.0609*
O=C(Nn1c(C2CCCCC2)nc2ccccc2c1=O)c1ccc([N+](=O)[O-])cc1	-0.15	27.7	-10.9	0.204	3.1	-7.2	/
COc1ccc(C2NCCc3c2[nH]c2ccccc32)cc1CN1CCc2cc(OC)c(OC)cc2C1C (stereo not drawn)	0.583	/	-5.6	-3.82*	40.8	-7.2	0.0547*
Cc1ccccc1/C=N\NC(=O)c1csnn1	-2.42	6.4	-2.0	/	-8.7	-9.3	/
CC1=NNC(=O)C1C(c1cccc(O)c1)C(C#N)C#N (stereo not drawn)	-0.599	/	14.4	-2.38*	-1.8	11.4	0.0755
COc1cc(/C=N/N=C(N)N)ccc1OCc1ccccc1Cl	-0.481	20.9	-7.7	-3.72*	-17.9	-1.8	0.0553*
CC1(C)[C@@H](O)CC[C@]2(C)C3C(O)C=C4[C@H]5C[C@@](C)(CO)CC[C@]5(C)CC[C@]4(C)[C@]3(C)CC[C@@H]12 (stereo partly drawn)	-0.434	/	-4.6	/	2.5	/	/
SMILES	KCC2 mod	WT yeast gro inh	p47phox inh	ROMK primary	14-3-3 Bad PPI	RBBP9 inhibitor	ROMK hit retest
Cc1cc2cc(CN(Cc3nnnn3C3CCCCC3)CC3CCCO3)c(=O)[nH]c2cc1C (stereo not drawn)	-1.29	6.6	-1.3	-5.68*	5.2	3.6	?
CCOC(=O)c1sc(NC(=O)CSc2n[nH]c(-c3ccccc3)n2)c(C#N)c1C	-2.29	77.4*	-36.5	/	17.9	-12.5	0.0586*
Cc1nn(C(C)C(=O)NCc2ccco2)c(C)c1[N+](=O)[O-] (stereo not drawn)	-0.137	-26.5	-2.0	/	-8.4	-6.5	0.0712
C/C=N/NC(=O)CCNC(=O)c1ccccc1	0.779	-15.8	-7.3	0.0481	-5.0	-8.0	/
CC1C/C(=C/c2cccn2C)C(=O)/C(=C/c2cccn2C)C1 (stereo not drawn)	i	1.2	-173.7	/	-12.3	3.7	/
Cc1ccc(NC(=O)N2CCCN(Cc3ccc(F)cc3)C2)cc1C	/	-8.5	-1.4	-4.03*	-5.5	8.2	0.0562*
COCCCNC(=O)c1cccn2c(=O)c3cc4ccccc4cc3nc12	-0.342	44.3	-5.7	/	-9.1	-6.8	0.0539*
COc1cccc(N2CCN(c3ncnc4c3[nH]c3ccccc34)CC2C)c1 (stereo not drawn)	-1.56	65.0*	-17.1	-2.76	3.9	-7.0	0.059*
Cc1sc(NC(=O)CCCC(=O)O)c(C#N)c1C	0.21	-7.3	4.3	/	3.6	2.7	0.0771
O=[N+]([O-])c1ccc(Sc2n[nH]c(-c3ccc(Cl)cc3Cl)n2)nc1	/	23.1	-5.4	/	4.2	-4.1	0.0599*
CCOC(=O)Nc1ccc(Cc2ccncc2)cc1	1.34	-12.7	1.6	0.0471	-1.3	-2.5	/
CN(C(=O)c1ccccc1Cl)C1CCCCC1	-0.0337	-22.1	-12.0	-0.133	7.0	5.6	/
C(#CCN1CCOCC1)COCCOC(c1ccccc1)c1ccccc1	0.194	12.8	2.4	1*	-17.6	3.5	0.0759
CNc1ccccc1C(=O)OC	0.692	/	1.8	/	11.9	/	0.0814
Cc1cc(NC(=O)COC(=O)c2n[nH]c3ccccc23)no1	-0.821	-1.2	-20.2	/	-2.3	-8.1	/
COc1ccc(C(=O)N2CCC(n3c(C)nc4cc(F)ccc43)CC2)cc1	-0.63	-2.5	-4.5	0.0748	7.3	3.0	/
COc1ccc(N2C(=O)C(OC(C)=O)C2c2ccc(C)cc2)cc1 (stereo not drawn)	0.00903	11.9	-2.2	1.25	7.2	-9.2	/
c1ccc2c(c1)CCN(c1ncnc3c1[nH]c1ccccc13)C2	/	72.2*	-18.4	-2.92*	-6.9	/	0.0601*
O=[N+]([O-])c1ccc(N2CCCCC2)cc1NCCOc1ccccc1	-1.12	6.2	-3.7	-0.0409	0.9	-9.7	/
CSc1nnnn1-c1ccc(C)c(Cl)c1	0.116	-3.1	-14.5	1.17	-5.0	-4.5	/
